# This is a sample that favours compounds with a hit; in the whole collection about 1.8% have one here.
# Casp6 inh = caspase-6 (human) enzyme inhibition; purified caspase-6, Z-VEID-R110 cleavage fluorescence; inhibition, % at 12.5 µM; actives 0.53% (n = 350,000);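 active means mean inhibition across replicates at least about 35%, with every replicate also reaching that limit, limit read from the data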;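 further: 0% = median of neutral control wells and 100% = no fluorescence left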
# Target sequence (P55212 24-179 limits assumed): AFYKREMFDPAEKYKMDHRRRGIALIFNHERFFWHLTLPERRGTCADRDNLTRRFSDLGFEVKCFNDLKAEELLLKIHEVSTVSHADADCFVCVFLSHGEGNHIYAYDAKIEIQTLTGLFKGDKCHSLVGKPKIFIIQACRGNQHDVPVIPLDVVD
# Target sequence (P55212 194-293 limits assumed): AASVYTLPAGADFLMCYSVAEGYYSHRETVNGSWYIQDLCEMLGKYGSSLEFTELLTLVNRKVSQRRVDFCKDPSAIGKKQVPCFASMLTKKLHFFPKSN
# UHRF1 MBD2 ctr = blocks human UHRF1 binding to methylated DNA | Q96T88 | UHRF1 binding to methylated oligo, TR-FRET | inhibition, % at 4.4 µM | actives 0.75% (n = 370,000) | AID 687016;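 further: UHRF1 SRA domain binding a hemimethylated CpG hairpin DNA probe; 0% = median of test compound wells and 100% = reference inhibitor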
# MBD2 DNA inh = blocks human MBD2 binding to methylated DNA; Q9UBB5; TR-FRET, MBD2 binding to methylated oligonucleotide; inhibition, % at 4.4 µM; actives 0.31% (n = 370,000); in the data active means inhibition above about 13%
# LEDGF integ inh = blocks HIV-1 LEDGF/p75-dependent DNA integration; TR-FRET IN-LEDGF/p75 DNA integration, Eu/Cy5; inhibition, % at 3.7 µM; actives 0.64% (n = 370,000); AID 743269;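 active means inhibition above the screen-wide mean plus 3 SD, cut at about 13% in these data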;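 further: signal is the Cy5 over europium emission ratio at 671 and 618 nm; 0% = plate median of compound wells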
# NSD2 HMT inh = inhibitors of human histone methyltransferase NSD2; O96028; NSD2 peptide methylation, AlphaScreen, 120 min; inhibition, % at 12.5 µM; actives 0.54% (n = 310,000); AID 743445; in the data active means inhibition above about 50%
# TDP2 inh = blocks human TDP2 phosphodiesterase activity | O95551 | recombinant TDP2, T5PNP hydrolysis, p-nitrophenol absorbance 415 nm | inhibition, % at 12.8 µM | actives 0.34% (n = 370,000);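 active means inhibition above the mean of all tested compounds plus 3 SD, set per campaign, cut at about 25% in these data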;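 further: 0% = DMSO with enzyme and 100% = buffer with substrate but no TDP2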
# Target sequence (O95551 whole entry, looked up): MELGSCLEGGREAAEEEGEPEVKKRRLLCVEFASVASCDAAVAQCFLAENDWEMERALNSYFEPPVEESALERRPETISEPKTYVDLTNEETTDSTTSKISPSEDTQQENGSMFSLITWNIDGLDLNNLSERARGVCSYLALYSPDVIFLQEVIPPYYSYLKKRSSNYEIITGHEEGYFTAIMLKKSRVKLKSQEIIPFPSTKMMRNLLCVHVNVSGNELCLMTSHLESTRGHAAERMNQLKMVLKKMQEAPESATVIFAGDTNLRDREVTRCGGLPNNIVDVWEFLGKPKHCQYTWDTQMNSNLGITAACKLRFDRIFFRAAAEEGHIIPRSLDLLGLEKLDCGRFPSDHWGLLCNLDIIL
#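 Assay system: Recombinant human TDP2 | Quantity: 120 nM TDP2 per well | Incubation: 2 h at 37 °C | Signal: Epi absorbance | Evaluation: Percent inhibition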
# UHRF1 ctr MBD2 = counter-screen for MBD2 inhibitors: human UHRF1 methylated DNA binding inhibitors; shares compounds with MBD2 DNA inh; inhibition, % at 4.4 µM; AID 720530; UHRF1 binding to methylated oligonucleotide, TR-FRET; actives 25% (n = 1,000);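 further: UHRF1 SRA domain binding a labeled hemimethylated CpG hairpin DNA; 0% = vehicle only and 100% = reference inhibitor with vehicle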
# MBD2 confirm = MBD2-DBD methyl-DNA binding inhibition, TR-FRET confirmation; TR-FRET MBD2-DBD binding to methylated oligonucleotide; shares compounds with MBD2 DNA inh; actives 26% (n = 1,000); inhibition, % at 4.4 µM; in the data active means inhibition above about 14%
# Active calls of the source: *; . = no result given. Unless noted, no stated cut-off is given here; in the data, active means inhibition above about 21%; inactive means the rest.
SMILES,Casp6 inh,UHRF1 MBD2 ctr,MBD2 DNA inh,LEDGF integ inh,NSD2 HMT inh,TDP2 inh,UHRF1 ctr MBD2,MBD2 confirm
COc1ccc(-c2nc(NC(=O)c3ccccc3)sc2-c2ccc([N+](=O)[O-])cc2)cc1,-7,6,6,0,-2,-12,.,.
OCC1(CCOc2ccccc2)CCN(CCCn2cccn2)CC1,-3,19,13*,-4,-4,-12,8,3
Cn1ccnc1SCC(=O)Nc1nc2ccccc2s1,-1,5,14*,-2,1,5,5,1
CC(CCc1ccccc1)NC(=O)CN1CCN(Cc2ccc(Cl)cc2)C1=O (stereo not drawn),2,1,17*,-2,.,-6,5,4
Cc1cc(C)c2c(N)c3ccccc3nc2n1,.,22*,20*,0,.,-12,21*,25*
COc1ccc2[nH]c(=O)c(C(=O)O)cc2c1,4,2,0,-3,-4,17,.,.
Cc1ccc(C=C2C(=O)c3ccccc3C2=O)o1,.,10,-2,8,35,10,.,.
COc1cccc(-c2oc3c(c2C(=O)OCCN2CCCCC2)C(O)CCC3)c1 (stereo not drawn),-1,9,-3,4,.,9,.,.
C[C@@H]1CN([C@H](C)CO)C(=O)c2cc(C#C[C@@H](C)O)cnc2O[C@H]1CN(C)C(=O)Cc1ccccn1,0,.,.,.,.,.,.,.
Fc1ccc(COc2cccc(CNCc3ccncc3)c2)cc1,-2,0,38*,-7,-4,-3,0,1
COCC(=O)Nc1nc(-c2ccccc2)ns1,.,-1,0,-3,1,9,.,.
CS(=O)(=O)N1CCC(C(=O)Nc2ccccc2)CC1,.,0,-1,-3,13,9,.,.
C[C@H](CO)N1C[C@H](C)[C@H](CN(C)C(=O)Nc2ccc3c(c2)OCO3)Oc2ccc(NC(=O)CCC(F)(F)F)cc2CC1=O,3,.,.,.,.,.,.,.
O=C(NN1C(=O)/C(=C/C=C/c2ccccc2)SC1=S)c1ccncc1,17,-12,-5,1,6,-13,.,.
Cc1cc(NC(=O)Cc2cccs2)no1,.,29*,16*,5,17,4,25*,19*
C[C@H](CO)N1C[C@H](C)[C@H](CN(C)C(=O)Nc2ccccc2)Oc2c(cccc2N(C)C)C1=O,2,.,.,.,.,.,.,.
Cc1ccc(-n2nc(C)cc2NC(=O)c2ccc(C)s2)cc1,.,-2,34*,0,0,0,5,6
Cc1ccc(C)c2[nH]c(=O)c(CN(CCN3CCOCC3)Cc3nnnn3CC3CCCO3)cc12 (stereo not drawn),.,3,18*,-1,-9,-11,6,1
O=C(Nc1ccc(-c2nc3ccccc3[nH]2)cc1)c1ccc2c(c1)OCO2,-1,6,14*,-38,0,-21,9,10
CC1CCN(C(=O)Cn2ncc3c([nH]c4ccccc43)c2=O)CC1,-2,1,1,-1,-4,-12,.,.
CCC(C)NC(=O)CSc1nc2ccccc2c(=O)n1CCCN1CCCCC1 (stereo not drawn),7,0,14*,-2,0,-11,2,3
O=C(/C=C/c1ccc(-c2ccccc2[N+](=O)[O-])o1)c1ccco1,7,34*,14*,11,17,-1,5,-1
C[C@@H]1CN([C@@H](C)CO)S(=O)(=O)c2ccc(C#CC3CC3)cc2O[C@H]1CN(C)C,2,.,.,.,.,.,.,.
COc1cccc(C#Cc2ccc3c(c2)[C@H]2[C@H](CCN2S(=O)(=O)c2cccc(OC)c2)[C@H](CO)N3)c1,-1,.,.,.,.,.,.,.
CCCC(=O)Nc1ccc2c(c1)OC[C@@H](C)N(C(=O)CN1CCOCC1)C[C@@H](C)[C@H](OC)CN(C)C2=O,-1,.,.,.,.,.,.,.
SMILES,Casp6 inh,UHRF1 MBD2 ctr,MBD2 DNA inh,LEDGF integ inh,NSD2 HMT inh,TDP2 inh,UHRF1 ctr MBD2,MBD2 confirm
CC(OC(=O)c1ccccc1C(=O)N(C)c1ccccc1)C(=O)Nc1ccc(C(N)=O)cc1 (stereo not drawn),-1,2,4,1,2,-14,.,.
COc1ccc(NC(=O)[C@@H]2CC=C[C@@H]3CCN(C4CCCCC4)C(=O)[C@@H]32)cc1,.,-2,64*,2,.,3,7,1
O=C(CCS(=O)(=O)c1cc2c(cc1Cl)NC(=O)CO2)NCCc1ccccc1,-1,-1,31*,3,-1,19,7,0
CCN(CC(=O)Nc1c(F)cccc1F)C(=O)/C=C/c1ccc2ccccc2n1,47*,64*,30*,10,6,-7,66*,58*
COc1ccccc1NCCC(=O)O,-1,-3,1,1,-2,12,.,.
COCCN(C[C@H]1N[C@H](CO)[C@@H]1c1ccc(-c2ccc(F)cc2)cc1)C(C)=O,0,.,.,.,.,.,.,.
CCCC(=O)Nc1nc2ccc(OCC)cc2s1,0,-2,-1,-2,.,0,.,.
Cc1ccc(NC(=S)N(CCCN2CCN(C)CC2)Cc2cccs2)cc1,-6,25*,16*,4,3,-17,9,3
COc1ccc(NC(=O)Nc2ccc3c(c2)CC(=O)N([C@@H](C)CO)C[C@H](C)[C@@H](CN(C)C(=O)Nc2ccccc2)O3)cc1,4,.,.,.,.,.,.,.
Cc1ccc(S(=O)(=O)Nc2cc3c(C(=O)O)c(C)oc3c3ccccc23)c(C)c1,30,1,-1,-3,.,-1,.,.
COc1ccc(N2CCN(C(=O)c3ccc(CS(=O)c4cccc(C)c4)o3)CC2)cc1 (stereo not drawn),1,23*,14*,-1,7,-6,5,4
C[C@H]1CN([C@@H](C)CO)C(=O)c2cc(NS(=O)(=O)c3cn(C)cn3)ccc2O[C@H]1CN(C)Cc1ccccc1,-2,.,.,.,.,.,.,.
Cc1ccccc1-c1nc2ccccc2c(=O)n1/N=C/c1ccc([N+](=O)[O-])cc1,-3,1,15*,7,0,-10,-1,1

# High-throughput results as filed in PubChem.
